The text below walks through data of ChEMBL document CHEMBL3098002, “Cassaine diterpene alkaloids from Erythrophleum fordii and their anti-angiogenic effect” (Bioorg Med Chem Lett, 2014).

For data set [1], the system named is HUVEC. The experiment in a line: Cytotoxicity against HUVEC assessed as cell viability at 3 to 30 ug/ml after 48 hrs by MTT assay. It counts as cell-based. The following applies: human. The method in brief: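 HUVECs were grown on gelatin-coated plates to 80% confluency, then treated for 48 h alongside a 0.1% DMSO control. MTT was added to a final 0.05% for 3 h at 37 °C. Formazan was dissolved in DMSO and read at 570 nm against 630 nm reference. Viability was expressed as a percentage of untreated cells.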

For data set [2], the system named is HUVEC. The experiment in a line: Antiangiogenic activity against HUVEC assessed as inhibition of capillary-like tube formation at 3 ug/ml after 15 hrs by Matrigel assay relative to control. It counts as functional. The following applies: Homo sapiens. The method in brief:
(§1)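 HUVECs were grown in M199 with 20% FBS, 1% penicillin/streptomycin, 0.01% heparin and ECGS on 0.2% gelatin-coated plates at 37 °C in 5% CO2. For the assay, 1 × 10^4 cells were suspended in medium containing compound and added onto polymerized Matrigel at 37 °C. Cultures were photographed at ×100 and tubes counted. Values were normalized to solvent controls (100%), n = 3, mean ± SD.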

Data set [3] has as its system HUVEC. Description: Cytotoxicity against HUVEC at 3 to 30 ug/ml by LDH release assay. It counts as cell-based. The settings on record: human.
The subject of data set [4] is HUVEC. The experiment in a line: Antiangiogenic activity against HUVEC assessed as inhibition of capillary-like tube formation at 30 ug/ml after 15 hrs by Matrigel assay relative to control. The format is functional. The following applies: Homo sapiens. The essentials: as §1
Data set [5] has as its system HUVEC. The experiment in a line: Antiangiogenic activity against HUVEC assessed as inhibition of capillary-like tube formation at 3 to 30 ug/ml after 15 hrs by Matrigel assay relative to control. It counts as functional, cell-based. The settings on record: Homo sapiens. The essentials:
as §1

A word on the inhibition: it is the drop in the measured response relative to a control, in per cent.

Calls of active or inactive are those of the source. No cut-off for these calls is given here.

Regarding `COC(=O)[C@@]1(C)CCC[C@@]2(C)[C@H]1CC(=O)[C@H]1[C@@H](C)/C(=C/C(=O)N(C)CCO)CC[C@@H]12`, the Activity entry in the data set on HUVEC [1] is listed as “Non-toxic”. Besides, the inhibition entry with HUVEC [2] was “Active”.
`COc1cc(/C=C/C(=O)CC(=O)/C=C/c2ccc(O)c(OC)c2)ccc1O` [CURCUMIN]: in the data set on HUVEC [2], the inhibition at 3 µg/mL stood at 45%.
`COC(=O)[C@]1(C)[C@@H]2CC(=O)[C@H]3[C@@H](C)/C(=C/C(=O)N(C)CCO)CC[C@@H]3[C@@]2(C)CC[C@@H]1O`: in the data set with HUVEC [1], the Activity entry was “Non-toxic”. In the data set on HUVEC [2], the inhibition result is “Active”.
For `COC(=O)[C@@]1(C)[C@@H](OC(C)=O)CC[C@@]2(C)[C@H]1CC(=O)[C@H]1[C@@H](C)/C(=C/C(=O)N(C)CCO)CC[C@@H]12`, the figures for the Activity entry with HUVEC [1] and in the data set on HUVEC [3] were “Non-toxic” and “Toxic”, respectively. Also, the inhibition at 3 µg/mL with HUVEC [2] amounted to 42%. For the same molecule, the inhibition at 30 µg/mL in the data set on HUVEC [4] stood at 4.5%. In addition, the inhibition result with HUVEC [5] is “Active”.
For the molecule `COC(=O)[C@@]1(C)CCC[C@@]2(C)[C@H]1[C@@H](O)C(=O)[C@H]1[C@@H](C)/C(=C/C(=O)N(C)CCO)CC[C@@H]12`, in the data set on HUVEC [1], the Activity result is “Non-toxic”. Besides, the inhibition result in the data set with HUVEC [2] was “Active”.
For the molecule `COC(=O)[C@@]1(C)[C@@H](OC(C)=O)CC[C@@]2(C)[C@H]1[C@@H](O)C(=O)[C@H]1[C@@H](C)/C(=C/C(=O)N(C)CCO)CC[C@@H]12`, in the data set with HUVEC [1], the Activity result is “Non-toxic”. In the data set on HUVEC [2], the inhibition entry was “Active”.
In the case of `COC(=O)[C@]1(C)[C@@H]2CC[C@H]3[C@@H](C)/C(=C/C(=O)N(C)CCO)CC[C@@H]3[C@@]2(C)CC[C@@H]1O`, in the data set with HUVEC [1], the Activity entry is recorded as “Non-toxic”. The inhibition result in the data set with HUVEC [2] was “Active”.
